The source of these data is paper PMC11645202 (Bioorganic & medicinal chemistry, 2024).

Where two headings read alike, the source gives them in different places. Marks after values point to notes of the source that are not given here.

A word on the IC50: it is the concentration at which inhibition is half-maximal. By EC50 is commonly meant the concentration needed to bring the measured effect to its halfway point.

The test system of series [1] is MCF-7 human breast carcinoma cells. The settings on record: read-out: MCF-7 IC50; inhibition of growth; cited from earlier work.
Series [2] concerns A-10 cells. The note with it: read-out: A-10 EC50 (cellular microtubule loss); cited from earlier work.
The test system of series [3] is tubulin. The settings on record: compound 5 μM, cited from earlier work.
In series [4] the test system is tubulin. Description: Inhibition of tubulin polymerization. The format is biochemical. The note with it: for IC50: read-out: Tubulin Assembly IC50, tubulin at 10 μM.
Series [5] relates to pancreatic cancer cells (MiaPaca-2). Description: Cytotoxicity in pancreatic cancer cells, Promega CellTiter assay kit. The format is cell-based.
Series [6] relates to A-10 cells. Description: Cellular microtubule loss by indirect immunofluorescence. The note with it: 20 μM compound 8c; 15 μM compound 13; 2.5 μM compound 18 (Figure 5). The format is cell-based.
Series [7] relates to MCF-7 human breast carcinoma cells. Nature of the series: MCF-7 cell proliferation assay. It counts as cell-based. In outline: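 MCF-7 human breast carcinoma cells grown 24 h without drug, then 48 h with varying concentrations of test compound. Growth read as total cell protein by sulforhodamine B staining; IC50 taken as concentration inhibiting cell growth.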
Series [8] deals with colon cancer cell line HCT-16. Nature of the series: Cytotoxicity in colon cancer cells, Promega CellTiter assay kit. It counts as cell-based.

For `COc1ccc(/C=C\c2cc(OC)c(OC)c(OC)c2)cc1O` [CA-4, Combretastatin A-4], in series [1], the IC50 is 0.032 ± 0.02 µM. Besides, the EC50 with A-10 cells [2] was under 0.025 µM.
On to `COc1ccc(/C=C\c2cc(OC)c(OC)c(OC)c2)cc1B(O)O` [Compound 1], for which, in series [1], the IC50 was 0.017 ± 0.005 µM. The “[3H]Colchicine Binding inhibition” value with tubulin [3] (tubulin 1 μM, [3H]colchicine 5 μM) is 79 ± 2^e %.
Regarding `COc1cc(/C=C\c2ccccc2B(O)O)cc(OC)c1OC` [Compound 8a, {2-[(Z)-2-(3,4,5-trimethoxyphenyl)vinyl]phenyl}boronic acid], in the series on tubulin [4], the IC50 was over 40 µM. For the same compound, the “activity in MiaPaca-2 (in words)” value in series [5] is “potency comparable to that of CA-4 and phenstatin”.
On to `COc1cc(/C=C\c2ccc(B(O)O)cc2)cc(OC)c1OC` [Compound 8c, {4-[(Z)-2-(3,4,5-trimethoxyphenyl)vinyl]phenyl}boronic acid], for which, in the series with A-10 cells [6], the “effects on interphase microtubules in A-10 cells” value (“effects” for short) is “disrupted microtubules and loss of the microtubule network”.
`COc1cc(/C=C\c2cnc(OC)c(B(O)O)c2)cc(OC)c1OC` [Compound 13, {2-Methoxy-5-[(Z)-2-(3,4,5-trimethoxyphenyl)vinyl]pyridin-3-yl}boronic acid]: the “lower potency compared to 1 in inhibiting tubulin polymerization” value in the series with tubulin [4] (relative to compound 1) was determined as 20 fold. Further, in series [7], the “cytotoxicity in MCF-7 cells (in words)” value was “mid-nanomolar cytotoxicity”. In series [7] (relative to compound 1), the “lower activity compared to 1 in inhibition of MCF-7 cell proliferation” value stood at 23 fold. Besides, in the series with A-10 cells [6], the “effects” value is “disrupted microtubules and loss of the microtubule network”. Further, in series [8] (HCT16, read-out: IC50 in HCT-16), the IC50 was under 5 µM.
For `COc1ccc(C(=O)c2cc(OC)c(OC)c(OC)c2)cc1B(O)O` [Compound 18, [2-Methoxy-5-(3,4,5-trimethoxybenzoyl)phenyl]boronic acid], the “cytotoxicity in MCF-7 cells (in words)” value in series [7] is recorded as “mid-nanomolar cytotoxicity”. The “effects” value in the series on A-10 cells [6] is “disrupted microtubules and loss of the microtubule network”. Also, in series [5], the “activity in MiaPaca-2 (in words)” value is “potency comparable to that of CA-4 and phenstatin”.
For the compound `COc1cc(C(=O)c2cnc(OC)c(B(O)O)c2)cc(OC)c1OC` [Compound 22, [2-Methoxy-5-(3,4,5-trimethoxybenzoyl)pyridin-3-yl]boronic acid], the IC50 with tubulin [4] is over 40 µM. Moreover, in the series on tubulin [4] (tubulin-based assays), the “activity (in words)” value is on record as “no activity”. The “activity in HCT-16 (in words)” value in series [8] was “dramatically reduced activity”. Further, in series [5], the “activity in MiaPaca-2 (in words)” value is listed as “dramatically reduced activity”.
For the compound `COc1ccc(C(=O)c2cc(OC)c(OC)c(OC)c2)cc1O` [Phenstatin, reference compound], the half-maximal inhibitory concentration (IC50) in series [1] is 0.44 ± 0.07 µM. Moreover, in the series on tubulin [3], the “[3H]Colchicine Binding inhibition” value was 86^f %.
